Measurements: paper PMC6299372 (International Journal of Biological Sciences, 2018)
pIC50, pKd, pKi: −log10 of the molar value.

Tests used:
MsepCSP5 = target: T1, MsepCSP5 (Mythimna separata, UniProt A0A5H2NAD7); test: Fluorescence competitive binding assay with the probe 1-NPN; conditions: for pIC50: displacement of 1-NPN from MsepCSP5; for pKi: Ki = IC50/(1+[1-NPN]/K1-NPN); for pKd: dissociation constant (Kd) of MsepCSP5/1-NPN complex, Scatchard plot
T1 sequence (A0A5H2NAD7 1-127): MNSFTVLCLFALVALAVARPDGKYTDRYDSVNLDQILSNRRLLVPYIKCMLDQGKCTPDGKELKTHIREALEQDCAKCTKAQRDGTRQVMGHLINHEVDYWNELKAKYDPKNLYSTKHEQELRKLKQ
Summary of the method: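 Recombinant MsepCSP5 was expressed in E. coli BL21(DE3) as inclusion bodies, refolded, Ni-affinity purified, and His-tag cleaved with enterokinase, then dialyzed into Tris-HCl at pH 5.0 or 7.4. Protein at 2 μM in 30 mM Tris-HCl was titrated with 1-NPN (0–20 μM final). Ex 337 nm, Em 360–600 nm, 25°C. Ligand stocks were in methanol. Kd came from Scatchard plots, and Ki from IC50 corrected for 1-NPN. Three independent replicates.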

M. separata [1] = test: Post-RNAi Y-tube olfactometer bioassay; assay type: in vivo, Mythimna separata; conditions: 72 h old moths of both sexes, after RNAi
Summary of the method: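 Seven-day-old pupae were injected with dsMsepCSP5 (1 µl of 2.5 µg µL-1) into abdominal segments 3–4. Non-injected and dsGFP-injected pupae served as controls. Pupae were held at 25±1°C and 70±5% RH until eclosion. 72 h-old moths of both sexes were tested in the same Y-tube assay (two volatiles, 10 µl vs liquid paraffin, 10 min per moth). 30 females and 30 males per volatile.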

M. separata [2] = test: Y-tube olfactometer behavioral bioassay; assay type: in vivo, Mythimna separata; conditions: for males attracted to / preferring the volatile: male moths; for males attracted to / preferring the volatile / females attracted to / preferring the volatile: volatile vs liquid paraffin control, 10 µl volatile; for behavioral response of M. separata to the volatile (in words): male and female moths; for females attracted to / preferring the volatile: female moths
Summary of the method: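 Y-tube olfactometer with arms 3.0 cm × 26 cm, charcoal-filtered humidified air at 6.0 L min-1. 10 µl volatile on 10×10 mm filter paper was set against a liquid paraffin control. Three-day-old moths were isolated about 30 min beforehand, and separate olfactometers were used per sex. Each moth had 10 min to respond. Tests ran in the dark under orange light, 1–2 h after sunset, at 25±1°C and 70±5% RH. 30 females and 30 males per volatile.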

| pIC50 (MsepCSP5; IC50, pH 5.0) | pIC50 (MsepCSP5; IC50, pH 7.4) | pKi (MsepCSP5; Ki, pH 5.0) | pKi (MsepCSP5; Ki, pH 7.4) | binding affinity to MsepCSP5 (in words) (MsepCSP5; pH 5.0) | Molecule | further results |
| --- | --- | --- | --- | --- | --- | --- |
| 4.89 | 4.74 | 5.21 | 5.14 | high binding affinity | C=CC(C)(O)CCC=C(C)CCC=C(C)C (mixture of isomers) [Nerolidol] | – |
| – | – | – | – | – | c1ccc(Nc2cccc3ccccc23)cc1 [1-NPN, N-phenyl-1-naphthylamine, reference compound] | pKd (MsepCSP5; pH 5.0): 5.54; pKd (MsepCSP5; pH 7.4): 5.44 |
| 5.04 | 4.79 | 5.36 | 5.19 | high binding affinity | C=CC(O)CCCCC (stereo not shown) [1-Octen-3-ol] | preference of dsMsepCSP5-treated moths for the volatile (in words) (M. separata [1]): non-significant preference |
| 5.10 | 4.20 | 5.42 | 4.60 | high binding affinity | CCCCCC(C)O (stereo not shown) [2-Heptanol] | males attracted to / preferring the volatile (M. separata [2]): 80% |
| 5.29 | 4.67 | 5.61 | 5.07 | – | CCCCCCCCCC(C)=O [2-Undecanone] | behavioral response of M. separata to the volatile (in words) (M. separata [2]): no obvious preference |
| 4.98 | 4.86 | 5.31 | 5.26 | – | CCCCCCCCCCCC(C)=O [2Tridecanone] | – |
| 4.85 | 4.53 | 5.17 | 4.93 | high binding affinity | CCC(O)CC [3-Pentanol] | preference of dsMsepCSP5-treated moths for the volatile (in words) (M. separata [1]): non-significant preference; females attracted to / preferring the volatile (M. separata [2]): 80% |
| – | – | – | – | – | Cc1ccc(C(C)C)cc1 [4-lsopropyltoluene] | pKi (MsepCSP5; pH 5.0): 4.84; pIC50 (MsepCSP5; pH 5.0): 4.52; pKi (MsepCSP5; pH 7.4): 4.68; pIC50 (MsepCSP5; pH 7.4): 4.28 |
| – | – | – | – | – | CC1=CC[C@@](O)(C(C)C)CC1 [(-)-Terpinen-4-ol] | pKi (MsepCSP5; pH 5.0): 5.36; pIC50 (MsepCSP5; pH 5.0): 5.04; pKi (MsepCSP5; pH 7.4): 4.87; pIC50 (MsepCSP5; pH 7.4): 4.46 |
| 3.14 | 3.64 | 3.46 | 4.05 | – | CC/C=C\CCO [Cis-3-hexen-1-ol] | – |
| 4.89 | 4.49 | 5.21 | 4.89 | – | CC/C=C\CCOC(C)=O [Cis-3-hexenyl acetate] | – |
| – | – | – | – | high binding | CCCCCCCCCCCC=O [Dodecyl aldehyde] | pKi (MsepCSP5; pH 5.0): 5.14; pIC50 (MsepCSP5; pH 5.0): 4.82; pKi (MsepCSP5; pH 7.4): 5.16; pIC50 (MsepCSP5; pH 7.4): 4.76 |
| 4.82 | 4.32 | 5.14 | 4.72 | – | CCCCCCCCCCCCCCCCCCCC [Eicosane] | – |
| 5.05 | 4.71 | 5.37 | 5.12 | – | CCOC(C)=O [Ethylacetate] | – |
| 5.03 | 4.84 | 5.35 | 5.24 | high binding affinity | CC12CCC(CC1)C(C)(C)O2 [Eucalyptol] | – |
| 4.13 | 4.23 | 4.45 | 4.64 | – | CCCCCCCCCCCCCCCC [Hexadecane] | – |

| pIC50 (MsepCSP5; IC50, pH 5.0) | pIC50 (MsepCSP5; IC50, pH 7.4) | pKi (MsepCSP5; Ki, pH 5.0) | pKi (MsepCSP5; Ki, pH 7.4) | binding affinity to MsepCSP5 (in words) (MsepCSP5; pH 5.0) | Molecule | further results |
| --- | --- | --- | --- | --- | --- | --- |
| 5.03 | 4.67 | 5.35 | 5.07 | high binding | CCCCCC=O [Hexanal] | – |
| 4.73 | 4.83 | 5.05 | 5.23 | – | CCCCCC [Hexane] | – |
| 4.38 | 4.18 | 4.71 | 4.59 | – | C=CC(C)(O)CCC=C(C)C (stereo not shown) [Linalool] | – |
| 4.96 | 4.32 | 5.29 | 4.73 | – | COC(=O)c1ccccc1 [Methyl benzoate] | females attracted to / preferring the volatile (M. separata [2]): 70%; behavioral response of M. separata to the volatile (in words) (M. separata [2]): strong positive responses; males attracted to / preferring the volatile (M. separata [2]): 67% |
| 4.82 | 4.31 | 5.15 | 4.71 | – | CCCCCCCCCCCCCCCCCCC [Nonadecane] | – |
| 5.14 | 4.63 | 5.47 | 5.03 | – | CCCCCCCC [Octane] | – |
| – | – | – | – | – | C=C(C)[C@H]1CC=C(C)CC1 [R-(+)-Limonene] | pKi (MsepCSP5; pH 5.0): 5.29; pIC50 (MsepCSP5; pH 5.0): 4.96; pKi (MsepCSP5; pH 7.4): 4.82; pIC50 (MsepCSP5; pH 7.4): 4.42 |
| 5.08 | 4.36 | 5.40 | 4.76 | – | CC1=CCC(=C(C)C)CC1 [Terpinolene] | – |
| 4.66 | 4.68 | 4.98 | 5.09 | – | CCCCCCCCCCCCCC [Tetradecane] | – |
| 4.77 | 4.47 | 5.09 | 4.87 | high binding affinity | CCC/C=C/CO [Trans-2-hexen-1-ol] | – |
| 3.32 | 3.28 | 3.64 | 3.68 | – | CCCCCCCCCCCCC [Tridecane] | – |
| – | – | – | – | – | CC1=CC=C(C(C)C)CC1 [α -Terpinene] | pKi (MsepCSP5; pH 5.0): 5.09; pIC50 (MsepCSP5; pH 5.0): 4.77; pKi (MsepCSP5; pH 7.4): 5.06; pIC50 (MsepCSP5; pH 7.4): 4.65 |
| 4.90 | 3.70 | 5.22 | 4.11 | high binding affinity | CC1=CC[C@@H](C(C)(C)O)CC1 [α -Terpineol] | – |
| – | – | – | – | – | CC(=O)/C=C/C1=C(C)CCCC1(C)C [β-Lonone] | pKi (MsepCSP5; pH 5.0): 5.68; pIC50 (MsepCSP5; pH 5.0): 5.36; pKi (MsepCSP5; pH 7.4): 5.30; pIC50 (MsepCSP5; pH 7.4): 4.89 |
| – | – | – | – | – | Farnesene | pKi (MsepCSP5; pH 5.0): 4.45; pIC50 (MsepCSP5; pH 5.0): 4.13; pKi (MsepCSP5; pH 7.4): 4.67; pIC50 (MsepCSP5; pH 7.4): 4.26 |

| Molecule | pIC50 (MsepCSP5; IC50, pH 5.0) | pIC50 (MsepCSP5; IC50, pH 7.4) | pKi (MsepCSP5; Ki, pH 5.0) | pKi (MsepCSP5; Ki, pH 7.4) | binding affinity to MsepCSP5 (in words) (MsepCSP5; pH 5.0) | further results |
| --- | --- | --- | --- | --- | --- | --- |
| OC1CCCCC1 [Cyclohexanol] | 4.15 | 3.86 | 4.47 | 4.27 | – | – |
| CCC/C=C/C=O [Trans-2-hexenal] | 4.36 | 4.64 | 4.68 | 5.04 | moderate binding | – |
